Assay results reported in ChEMBL document CHEMBL1139833, “Synthesis and metabotropic glutamate receptor activity of S-oxidized variants of (-)-4-amino-2-thiabicyclo-[3.1.0]hexane-4,6-dicarboxylate: identification of potent, selective, and orally bioavailable agonists for mGlu2/3 receptors” (J Med Chem, 2007).
The source made the active and inactive calls. No cut-off for these calls is given here.

Key:
[1] = target: Metabotropic glutamate receptor 4 (Homo sapiens) (UniProt Q14833); test: Agonist activity at human mGluR4a assessed as effect on cAMP production in RGT cells upto 100 uM; format: functional, cell-based
Metabotropic glutamate receptor 4 (Homo sapiens), sequence (Q14833 whole entry): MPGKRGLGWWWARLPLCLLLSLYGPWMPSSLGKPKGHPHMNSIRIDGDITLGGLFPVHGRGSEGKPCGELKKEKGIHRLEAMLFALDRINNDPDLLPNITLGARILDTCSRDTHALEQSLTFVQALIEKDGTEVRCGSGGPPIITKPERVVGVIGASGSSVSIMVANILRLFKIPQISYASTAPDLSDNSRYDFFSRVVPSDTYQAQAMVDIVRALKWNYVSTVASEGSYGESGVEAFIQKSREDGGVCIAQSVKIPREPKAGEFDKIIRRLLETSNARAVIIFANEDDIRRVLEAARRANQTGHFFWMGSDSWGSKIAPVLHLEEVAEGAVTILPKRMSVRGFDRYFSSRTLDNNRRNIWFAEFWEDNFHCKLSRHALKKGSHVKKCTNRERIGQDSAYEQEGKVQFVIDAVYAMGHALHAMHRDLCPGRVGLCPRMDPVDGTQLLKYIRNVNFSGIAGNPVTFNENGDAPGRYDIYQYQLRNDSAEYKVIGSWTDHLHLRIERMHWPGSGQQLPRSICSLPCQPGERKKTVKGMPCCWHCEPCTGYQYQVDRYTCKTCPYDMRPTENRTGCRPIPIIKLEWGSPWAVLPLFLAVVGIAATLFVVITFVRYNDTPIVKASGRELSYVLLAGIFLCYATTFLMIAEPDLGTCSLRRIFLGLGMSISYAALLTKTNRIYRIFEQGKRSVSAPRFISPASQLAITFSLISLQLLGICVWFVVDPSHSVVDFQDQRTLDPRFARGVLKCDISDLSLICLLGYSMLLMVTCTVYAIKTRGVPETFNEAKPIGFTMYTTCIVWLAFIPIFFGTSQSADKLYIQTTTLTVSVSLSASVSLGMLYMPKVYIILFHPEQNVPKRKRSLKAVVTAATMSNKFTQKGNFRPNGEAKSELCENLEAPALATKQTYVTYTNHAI
In short: (§1)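 Compounds were tested at concentrations up to 100 µM for agonist or antagonist effects. Assays used RGT cells, which are AV12-664 cells coexpressing GLAST and recombinant human mGlu1a, mGlu5a, mGlu4a or mGlu7a.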

[2] = target: Metabotropic glutamate receptor 1 (Homo sapiens) (UniProt Q13255); test: Antagonist activity against human mGluR1a assessed as effect on cAMP production in RGT cells upto 100 uM; format: functional, cell-based; in short: as §1
Metabotropic glutamate receptor 1 (Homo sapiens), sequence (Q13255 19-1194 limits assumed): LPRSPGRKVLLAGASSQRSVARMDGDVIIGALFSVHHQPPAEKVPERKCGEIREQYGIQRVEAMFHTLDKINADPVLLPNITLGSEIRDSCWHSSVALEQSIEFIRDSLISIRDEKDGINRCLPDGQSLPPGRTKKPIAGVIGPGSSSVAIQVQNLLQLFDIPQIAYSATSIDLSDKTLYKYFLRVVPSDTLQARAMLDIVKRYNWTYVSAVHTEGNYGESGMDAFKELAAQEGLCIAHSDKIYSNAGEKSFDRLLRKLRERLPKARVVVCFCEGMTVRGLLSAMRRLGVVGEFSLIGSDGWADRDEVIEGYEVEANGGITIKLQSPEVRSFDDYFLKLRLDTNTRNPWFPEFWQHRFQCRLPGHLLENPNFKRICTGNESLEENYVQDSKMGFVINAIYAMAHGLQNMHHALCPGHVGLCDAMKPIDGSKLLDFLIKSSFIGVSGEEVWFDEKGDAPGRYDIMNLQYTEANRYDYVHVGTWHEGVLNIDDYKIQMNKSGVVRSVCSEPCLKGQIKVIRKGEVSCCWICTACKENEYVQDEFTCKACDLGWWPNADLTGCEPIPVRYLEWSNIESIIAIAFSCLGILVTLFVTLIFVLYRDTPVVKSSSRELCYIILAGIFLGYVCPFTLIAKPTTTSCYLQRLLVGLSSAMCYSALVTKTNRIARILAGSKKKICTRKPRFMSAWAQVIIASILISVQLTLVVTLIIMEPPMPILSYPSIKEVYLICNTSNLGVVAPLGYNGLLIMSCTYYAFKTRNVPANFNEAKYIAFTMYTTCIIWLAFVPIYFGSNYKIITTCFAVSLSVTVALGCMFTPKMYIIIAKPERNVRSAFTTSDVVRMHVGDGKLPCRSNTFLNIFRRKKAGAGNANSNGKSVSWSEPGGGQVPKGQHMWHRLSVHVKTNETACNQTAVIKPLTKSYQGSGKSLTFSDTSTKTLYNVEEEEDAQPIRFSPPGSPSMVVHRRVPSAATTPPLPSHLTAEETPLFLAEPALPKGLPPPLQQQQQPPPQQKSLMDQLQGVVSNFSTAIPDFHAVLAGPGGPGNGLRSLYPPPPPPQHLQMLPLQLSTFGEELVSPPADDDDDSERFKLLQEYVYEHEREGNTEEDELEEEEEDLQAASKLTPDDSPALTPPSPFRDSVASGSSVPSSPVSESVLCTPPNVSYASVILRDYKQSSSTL

[3] = target: Metabotropic glutamate receptor 7 (Homo sapiens) (UniProt Q14831); test: Agonist activity at human mGluR7a assessed as effect on cAMP production in RGT cells upto 100 uM; format: functional, cell-based; in short: as §1
Metabotropic glutamate receptor 7 (Homo sapiens), sequence (Q14831 whole entry): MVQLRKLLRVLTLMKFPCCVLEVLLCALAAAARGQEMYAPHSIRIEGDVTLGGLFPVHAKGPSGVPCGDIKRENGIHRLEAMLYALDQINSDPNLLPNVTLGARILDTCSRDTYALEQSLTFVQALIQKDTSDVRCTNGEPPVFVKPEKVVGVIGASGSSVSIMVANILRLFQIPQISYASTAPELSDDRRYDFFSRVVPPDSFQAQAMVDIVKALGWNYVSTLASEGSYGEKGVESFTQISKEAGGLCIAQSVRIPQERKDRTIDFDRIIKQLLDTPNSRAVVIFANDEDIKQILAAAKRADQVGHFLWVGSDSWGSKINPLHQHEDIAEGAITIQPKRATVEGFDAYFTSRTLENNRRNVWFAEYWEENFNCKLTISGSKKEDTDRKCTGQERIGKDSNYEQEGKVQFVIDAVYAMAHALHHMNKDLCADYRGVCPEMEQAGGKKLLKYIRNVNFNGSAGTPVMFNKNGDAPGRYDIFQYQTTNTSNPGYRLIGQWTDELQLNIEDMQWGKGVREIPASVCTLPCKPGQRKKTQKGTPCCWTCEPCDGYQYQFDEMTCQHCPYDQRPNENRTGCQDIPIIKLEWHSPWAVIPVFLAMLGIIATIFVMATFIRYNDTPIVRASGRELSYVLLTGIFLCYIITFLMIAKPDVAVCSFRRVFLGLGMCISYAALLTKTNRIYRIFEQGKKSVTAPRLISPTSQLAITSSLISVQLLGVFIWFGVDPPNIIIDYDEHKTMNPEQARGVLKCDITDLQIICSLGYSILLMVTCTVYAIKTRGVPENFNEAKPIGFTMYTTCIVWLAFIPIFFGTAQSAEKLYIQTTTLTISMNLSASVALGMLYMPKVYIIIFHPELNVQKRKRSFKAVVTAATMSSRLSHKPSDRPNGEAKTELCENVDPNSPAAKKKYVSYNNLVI

[4] = target: Metabotropic glutamate receptor 5 (Homo sapiens) (UniProt P41594); test: Antagonist activity against human mGluR5a assessed as effect on cAMP production in RGT cells upto 100 uM; format: functional, cell-based; in short: as §1
Metabotropic glutamate receptor 5 (Homo sapiens), sequence (P41594 21-1212 limits assumed): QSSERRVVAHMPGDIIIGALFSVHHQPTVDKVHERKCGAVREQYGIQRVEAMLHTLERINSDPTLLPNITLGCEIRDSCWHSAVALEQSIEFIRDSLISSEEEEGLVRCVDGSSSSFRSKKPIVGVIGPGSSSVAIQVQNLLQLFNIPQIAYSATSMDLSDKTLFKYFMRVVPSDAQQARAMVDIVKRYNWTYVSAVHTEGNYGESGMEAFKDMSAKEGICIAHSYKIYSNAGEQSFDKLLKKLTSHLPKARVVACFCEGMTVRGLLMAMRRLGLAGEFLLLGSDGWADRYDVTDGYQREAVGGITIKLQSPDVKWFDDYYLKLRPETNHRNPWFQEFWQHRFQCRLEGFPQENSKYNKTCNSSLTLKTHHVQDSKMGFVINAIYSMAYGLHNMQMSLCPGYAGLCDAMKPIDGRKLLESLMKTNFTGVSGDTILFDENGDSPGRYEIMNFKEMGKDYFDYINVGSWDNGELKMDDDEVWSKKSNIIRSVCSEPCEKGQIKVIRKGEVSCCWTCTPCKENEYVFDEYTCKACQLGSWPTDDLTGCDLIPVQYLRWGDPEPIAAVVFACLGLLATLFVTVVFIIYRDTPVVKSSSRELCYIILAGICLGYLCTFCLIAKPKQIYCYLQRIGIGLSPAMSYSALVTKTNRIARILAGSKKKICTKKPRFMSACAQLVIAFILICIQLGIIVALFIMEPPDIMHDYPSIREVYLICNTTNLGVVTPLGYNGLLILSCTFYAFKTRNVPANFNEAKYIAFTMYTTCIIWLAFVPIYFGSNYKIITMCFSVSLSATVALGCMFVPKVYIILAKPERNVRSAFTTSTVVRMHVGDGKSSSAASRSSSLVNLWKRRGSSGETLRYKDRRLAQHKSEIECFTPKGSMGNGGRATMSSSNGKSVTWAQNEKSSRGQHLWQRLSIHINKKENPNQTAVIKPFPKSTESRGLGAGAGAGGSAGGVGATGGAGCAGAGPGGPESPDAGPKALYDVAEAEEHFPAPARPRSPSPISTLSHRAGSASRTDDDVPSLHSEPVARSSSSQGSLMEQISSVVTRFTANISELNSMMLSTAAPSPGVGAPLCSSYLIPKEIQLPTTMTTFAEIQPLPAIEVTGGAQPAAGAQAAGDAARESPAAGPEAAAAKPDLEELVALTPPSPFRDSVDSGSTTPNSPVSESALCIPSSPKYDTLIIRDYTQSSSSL

[5] = target: Metabotropic glutamate receptor 4 (Homo sapiens) (UniProt Q14833); test: Antagonist activity against human mGluR4a assessed as effect on cAMP production in RGT cells upto 100 uM; format: functional, cell-based; in short: as §1
[6] = target: Metabotropic glutamate receptor 1 (Homo sapiens) (UniProt Q13255); test: Agonist activity at human mGluR1a assessed as effect on cAMP production in RGT cells upto 100 uM; format: functional, cell-based; in short: as §1
[7] = target: Metabotropic glutamate receptor 5 (Homo sapiens) (UniProt P41594); test: Agonist activity at human mGluR5a assessed as effect on cAMP production in RGT cells upto 100 uM; format: functional, cell-based; in short: as §1
[8] = target: Metabotropic glutamate receptor 7 (Homo sapiens) (UniProt Q14831); test: Antagonist activity against human mGluR7a assessed as effect on cAMP production in RGT cells upto 100 uM; format: functional, cell-based; in short: as §1
[9] = Plasma concentration in rat at 10 mg/kg, po after 24 hrs; format: ADME, organism-based; parameters: dose 10 mg/kg, route oral
In short: (§2)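 Plasma levels in fasted male Fischer 344 rats after a 10 mg/kg oral dose in pH 7 water (NaOH), quantified by positive-ion electrospray LC/MS/MS. Main protocol sampled at 0.08/0.25–24 h, n=3 rats per time point. A variant oral-only arm used n=6 rats with samples at 0.5, 1, 2, 3, 4 and 6 h.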

[10] = Plasma concentration in Fischer 344 rat at 10 mg/kg, po after 16 hrs; format: ADME, organism-based; parameters: dose 10 mg/kg, route oral; in short: as §2
[11] = target: Metabotropic glutamate receptor 8 (Homo sapiens, UniProt O00222); test: Agonist activity at human mGluR8 assessed as effect on cAMP production in RGT cells; format: functional, cell-based
In short: (§3)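 cAMP second-messenger responses measured in RGT cells. These are non-neuronal AV12-664 cells coexpressing the glutamate transporter GLAST, to minimize glutamate activity, plus the recombinant human receptor (mGlu2, mGlu3 or mGlu8). Agonist EC50 determined.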

[12] = target: T1, Metabotropic glutamate receptor 3 (Homo sapiens, UniProt Q14832); test: Displacement of [3H]LY341495 from human recombinant mGluR3 in RGT cells; format: cell-based
T1 sequence (Q14832 whole entry): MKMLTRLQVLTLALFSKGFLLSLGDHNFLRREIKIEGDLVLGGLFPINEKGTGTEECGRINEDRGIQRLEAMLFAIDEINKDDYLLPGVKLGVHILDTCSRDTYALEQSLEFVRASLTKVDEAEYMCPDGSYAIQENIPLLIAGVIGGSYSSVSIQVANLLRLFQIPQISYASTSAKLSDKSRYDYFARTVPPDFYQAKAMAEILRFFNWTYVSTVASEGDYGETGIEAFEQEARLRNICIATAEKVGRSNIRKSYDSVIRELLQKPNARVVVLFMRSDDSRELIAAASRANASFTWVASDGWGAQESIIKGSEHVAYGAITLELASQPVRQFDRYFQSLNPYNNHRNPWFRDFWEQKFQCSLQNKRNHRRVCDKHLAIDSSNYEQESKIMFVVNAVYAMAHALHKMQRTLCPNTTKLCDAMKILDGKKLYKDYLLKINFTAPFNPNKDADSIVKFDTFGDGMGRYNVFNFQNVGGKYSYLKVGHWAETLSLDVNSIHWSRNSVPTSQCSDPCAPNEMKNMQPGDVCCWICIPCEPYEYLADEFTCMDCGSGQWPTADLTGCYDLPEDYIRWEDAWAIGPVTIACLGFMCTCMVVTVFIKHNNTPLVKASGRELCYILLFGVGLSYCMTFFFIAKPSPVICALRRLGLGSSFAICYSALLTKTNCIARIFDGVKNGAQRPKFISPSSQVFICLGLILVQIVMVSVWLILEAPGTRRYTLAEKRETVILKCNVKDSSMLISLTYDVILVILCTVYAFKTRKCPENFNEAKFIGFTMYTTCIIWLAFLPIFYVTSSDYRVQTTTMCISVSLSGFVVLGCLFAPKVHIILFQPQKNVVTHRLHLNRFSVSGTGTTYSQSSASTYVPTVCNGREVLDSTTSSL
In short: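 Radioligand binding on membranes carrying recombinant human mGlu2 or mGlu3, displacing the antagonist [3H]LY341495. Ki was calculated from IC50 by the Cheng-Prusoff equation. Values are the mean of at least three separate experiments.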

[13] = Plasma concentration in Fischer 344 rat at 10 mg/kg, po after 8 hrs; format: ADME, organism-based; parameters: dose 10 mg/kg, route oral; in short: as §2
[14] = AUC (0-24h) in Fischer 344 rat at 10 mg/kg, iv; format: ADME, organism-based; parameters: time < 24 hr, dose 10 mg/kg, route intravenous; settings: plasma
In short: (§4)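 Male Fischer 344 rats fasted overnight, food returned 4 h post dose, water ad libitum. Doses were in water brought to pH 7 with NaOH, given i.v. (2.5 or 10 mg/kg) or p.o. (10 mg/kg). Nine rats per dose group, three per time point, with blood taken over 0.08–24 h. Plasma measured by LC/MS/MS.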

[15] = Tmax in Fischer 344 rat at 10 mg/kg, iv; format: ADME, organism-based; parameters: dose 10 mg/kg, route intravenous; settings: in vivo; in short: as §4
[16] = target: Metabotropic glutamate receptor 2 (Homo sapiens, UniProt Q14416); test: Agonist activity at human mGluR2 assessed as effect on cAMP production in RGT cells; format: functional, cell-based; in short: as §3
Rattus norvegicus [17] = test: Plasma concentration in Fischer 344 rat at 10 mg/kg, po after 6 hrs; format: ADME, organism-based; parameters: dose 10 mg/kg, route oral; settings: in vivo; in short: as §2
[18] = Tmax in Fischer 344 rat at 10 mg/kg, po; format: ADME, organism-based; parameters: dose 10 mg/kg, route oral; settings: Fischer 344, rat, in vivo; in short: as §4
Rattus norvegicus [19] = test: Cmax in Fischer 344 rat at 10 mg/kg, iv; format: ADME, organism-based; parameters: dose 10 mg/kg, route intravenous; settings: in vivo; in short: as §4
[20] = target: T1, Metabotropic glutamate receptor 3; test: Agonist activity at human mGluR3 assessed as effect on cAMP production in RGT cells; format: functional, cell-based; in short: as §3
Rattus norvegicus [21] = test: Plasma concentration in Fischer 344 rat at 10 mg/kg, po after 1 hrs; format: ADME, organism-based; parameters: dose 10 mg/kg, route oral; settings: in vivo; in short: as §2
Rattus norvegicus [22] = test: AUC (0-24h) in Fischer 344 rat at 10 mg/kg, po; format: ADME, organism-based, Plasma; parameters: time < 24 hr, dose 10 mg/kg, route oral; settings: rat, in vivo, 24 h; in short: as §4
Rattus norvegicus [23] = test: Inhibition of PCP-induced ambulations in Sprague-Dawley rat after oral administration; format: functional
In short: (§5)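 Male Sprague-Dawley rats (225-274 g) fasted 12-18 h and habituated 30 min to the test cage. Test drug or vehicle was given orally 2 h before PCP (5 mg/kg s.c.) or 0.9% NaCl. Horizontal photobeam breaks were counted over 60 min, n=8-13 per group.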

Rattus norvegicus [24] = test: Reduction of PCP-induced ambulations in Sprague-Dawley rat at 10 mg/kg, po; format: functional; parameters: scale not given: the % may be the effect or the level left; in short: as §5
Rattus norvegicus [25] = test: Plasma concentration in Fischer 344 rat at 10 mg/kg, po after 0.5 hrs; format: ADME, organism-based; parameters: dose 10 mg/kg, route oral; settings: in vivo; in short: as §2
Rattus norvegicus [26] = test: Reduction of PCP-induced ambulations in Sprague-Dawley rat at 3 mg/kg, po; format: functional; parameters: scale not given: the % may be the effect or the level left; in short: as §5
Rattus norvegicus [27] = test: Plasma concentration in Fischer 344 rat at 10 mg/kg, po after 3 hrs; format: ADME, organism-based; parameters: dose 10 mg/kg, route oral; settings: in vivo; in short: as §2
Rattus norvegicus [28] = test: Cmax in Fischer 344 rat at 10 mg/kg, po; format: ADME, organism-based; parameters: dose 10 mg/kg, route oral; settings: in vivo; in short: as §4
Rattus norvegicus [29] = test: Plasma concentration in Fischer 344 rat at 10 mg/kg, po after 2 hrs; format: ADME, organism-based; parameters: dose 10 mg/kg, route oral; settings: in vivo; in short: as §2
Rattus norvegicus [30] = test: Plasma concentration in Fischer 344 rat at 10 mg/kg, po after 4 hrs; format: ADME, organism-based; parameters: dose 10 mg/kg, route oral; settings: in vivo; in short: as §2
[31] = Oral bioavailability in Fischer 344 rat at 10 mg/kg, po; format: ADME, organism-based; settings: in vivo; in short: as §4
Rattus norvegicus [32] = test: Impairment of rotarod performance in Sprague-Dawley rat at 3 mg/kg, po after 2 hrs; format: functional, organism-based; parameters: dose 3 mg/kg
In short: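 Fasted Sprague-Dawley rats were trained on a rotorod at 4 rpm over four trials. Rats holding on for 60 s were retested 30 min before dosing, then given oral drug or vehicle. They were tested again 2 h later for up to 60 s. Read-out is mean seconds on the rod, n=8 per group.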

N[C@@]1(C(=O)O)CC[C@H]2[C@H](C(=O)O)[C@H]21
Activity [1]: inactive | Activity [2]: inactive | Activity [3]: inactive | Activity [4]: inactive | Activity [5]: inactive | Activity [6]: inactive | Activity [7]: inactive | Activity [8]: inactive

N[C@@]1(C(=O)O)CO[C@H]2[C@H](C(=O)O)[C@H]21
Activity [1]: inactive | Activity [2]: inactive | Activity [3]: inactive | Activity [4]: inactive | Activity [5]: inactive | Activity [6]: inactive | Activity [7]: inactive | Activity [8]: inactive

N[C@@]1(C(=O)O)CS[C@H]2[C@H](C(=O)O)[C@H]21
Activity [1]: inactive | Activity [2]: inactive | Activity [3]: inactive | Activity [4]: inactive | Activity [5]: inactive | Activity [6]: inactive | Activity [7]: inactive | Activity [8]: inactive

N[C@@]1(C(=O)O)C[S+]([O-])[C@H]2[C@H](C(=O)O)[C@H]21 (stereo in doubt; (+)-11) [listing 1 of 2 here]
concentration at 24 h [9]: 3 ng/mL | concentration at 16 h [10]: 34 ng/mL | EC50 [11]: 3070 nM | Ki [12]: 0.17 nM | concentration at 8 h [13]: 202 ng/mL | AUC(0-t) at 24 h [14]: 13000 ng·h/mL | Tmax [15]: 0 h | EC50 [16]: 0.089 nM | Cp (Rattus norvegicus [17]): 311 ng/mL | Tmax [18]: 30 min | Cmax (Rattus norvegicus [19]): 29000 ng/mL | EC50 [20]: 1.4 nM | Cp (Rattus norvegicus [21]): 3244 ng/mL | AUC (Rattus norvegicus [22]): 13000 ng·h/mL | ED50 (Rattus norvegicus [23]): 2.3 mg/kg | Activity (Rattus norvegicus [24]): 98% | Cp (Rattus norvegicus [25]): 7495 ng/mL | Activity (Rattus norvegicus [26]): 98% | Cp (Rattus norvegicus [27]): 699 ng/mL | Cmax (Rattus norvegicus [28]): 7500 ng/mL | Cp (Rattus norvegicus [29]): 2895 ng/mL | Cp (Rattus norvegicus [30]): 726 ng/mL | bioavailability [31]: 100%

N[C@@]1(C(=O)O)C[S+]([O-])[C@H]2[C@H](C(=O)O)[C@H]21 (stereo in doubt; (+)-11) [listing 2 of 2 here]
Activity [1]: inactive | Activity [2]: inactive | Activity [3]: inactive | Activity [4]: inactive | Activity [5]: inactive | Activity [6]: inactive | Activity (Rattus norvegicus [32]): Active | Activity [7]: inactive | Activity [8]: inactive
